Assay [1] concerns Klebsiella pneumoniae. In words: Antibacterial activity against Klebsiella pneumoniae by two fold broth dilution method. In kind it is functional. A general note: Dilution methods test growth across graded concentrations, often in twofold steps.
The test system of assay [2] is Candida albicans. In words: Antifungal activity against Candida albicans after 48 hrs by two fold agar dilution method. It is filed as functional. Summed up:
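Two-fold serial dilutions in DMSO were tested against C. albicans by agar dilution. Cultures were incubated for 48 h at 35 °C and growth was monitored. MIC was taken as the lowest concentration (highest dilution) that arrested fungal growth.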

Assay [3] has as its system Staphylococcus aureus. In words: Antibacterial activity against Staphylococcus aureus ATCC 25923 by two fold broth dilution method. It is filed as functional.
Assay [4] has as its system Staphylococcus aureus. In words: Antibacterial activity against methicillin-resistant Staphylococcus aureus ATCC 43866 by broth dilution method. In kind it is functional.
Assay [5] has as its system Escherichia coli. In words: Antibacterial activity against Escherichia coli ATCC 25922 by two fold broth dilution method. In kind it is functional.
The test system of assay [6] is Bacillus spizizenii. In words: Antibacterial activity against Bacillus subtilis ATCC 6633 by two fold broth dilution method. It is filed as functional.
The subject of assay [7] is Vero. In words: Cytotoxicity against african green monkey Vero cells after 72 hrs by MTT assay. It is filed as cell-based. The settings on record: Chlorocebus sabaeus. Put shortly: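 Vero cells were exposed to compounds for 72 h. Viability was measured by cellular conversion of MTT into formazan (non-radioactive proliferation assay), and the cytotoxic concentration was reported as IC50.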
(In general: Tetrazolium dyes change colour on reduction, which living cells bring about.)

For assay [8], the system named is Staphylococcus aureus. The assay can be described thus: Antibacterial activity against methicillin-susceptible Staphylococcus aureus ATCC 35556 by broth dilution method. It is filed as functional.
Assay [9] relates to Mycobacterium tuberculosis. The assay can be described thus: Antitubercular activity against Mycobacterium tuberculosis H37Rv after 7 days by resazurin microtitre assay. In kind it is functional. Particulars: 168 h. On the technique in general: Resazurin is reduced to fluorescent resorufin, in cell work by metabolically active cells.
Assay [10] has as its system Staphylococcus aureus. The assay can be described thus: Ratio of ciprofloxacin MIC to compound MIC against Staphylococcus aureus ATCC 25923. In kind it is functional.

Converted amounts (≈) assume the structure as drawn.

As a reminder, the MIC is the lowest concentration found to suppress growth. For orientation: IC50 means the point on the concentration scale where inhibition reaches its midpoint.

On to `Cc1ccc(-c2nnc(-c3cc([N+](=O)[O-])c[nH]3)o2)s1`, for which the MIC in assay [1] worked out at 25 µg/mL (≈ 90.5 µM); in assay [2], 3.12 µg/mL (≈ 11.3 µM); in assay [3], 1.56 µg/mL (≈ 5.65 µM); in assay [4], 3.12 µg/mL (≈ 11.3 µM); in assay [5], 6.25 µg/mL (≈ 22.6 µM); in assay [6], 3.12 µg/mL (≈ 11.3 µM). In assay [8], the minimum inhibitory concentration (MIC) is 1.56 µg/mL (≈ 5.65 µM). Besides, the midpoint of inhibition in assay [7], the IC50, lay at 329 µM.
With `O=[N+]([O-])c1c[nH]c(-c2nnc(-c3cccc([N+](=O)[O-])c3O)o2)c1`, the MIC in assay [9] was 1.8 µg/mL (≈ 5.67 µM); in assay [1] it was 25 µg/mL (≈ 78.8 µM); in [2], 3.12 µg/mL (≈ 9.85 µM); in assay [3] it was 1.56 µg/mL (≈ 4.92 µM); in assay [4] it was 3.12 µg/mL (≈ 9.85 µM); in [5] it was 6.25 µg/mL (≈ 19.7 µM). The values for the MIC in assay [6] and in assay [8] were 3.12 µg/mL (≈ 9.85 µM) and 1.56 µg/mL (≈ 4.92 µM), respectively. In assay [7], this molecule showed a half-maximal inhibitory concentration (IC50) of 498 µM.
For the molecule `O=[N+]([O-])c1c[nH]c(-c2nnc(Cc3ccc(F)c4ccccc34)o2)c1`, the MIC in assay [9] worked out at 64.8 µg/mL (≈ 192 µM); in [1], 25 µg/mL (≈ 73.9 µM); in assay [2], 3.12 µg/mL (≈ 9.24 µM); in [3], 1.56 µg/mL (≈ 4.61 µM); in [4], 3.12 µg/mL (≈ 9.24 µM); in assay [5], 3.12 µg/mL (≈ 9.24 µM). In addition, the MIC in assay [6] stood at 3.12 µg/mL (≈ 9.24 µM); in [8], 1.56 µg/mL (≈ 4.61 µM). In assay [7], this molecule yielded a half-inhibitory concentration (IC50) of 229 µM.
As for `O=[N+]([O-])c1c[nH]c(-c2nnc(-c3ccco3)o2)c1`, the MIC in [9] was 42.8 µg/mL (≈ 174 µM); in assay [1] it was 25 µg/mL (≈ 102 µM); in assay [2], 3.12 µg/mL (≈ 12.7 µM); in assay [3] it was 0.78 µg/mL (≈ 3.17 µM); in assay [4] it was 3.12 µg/mL (≈ 12.7 µM); in assay [5], 3.12 µg/mL (≈ 12.7 µM). For the same molecule, the minimal inhibitory concentration (MIC) in [6] and in assay [8] was 1.56 µg/mL (≈ 6.34 µM) throughout. Besides, the Ratio in assay [10] was 2. The molecule further returned an IC50 in assay [7] of 370 µM.
For `O=[N+]([O-])c1c[nH]c(-c2nnc(-c3cccs3)o2)c1`, the MIC amounted to 87.1 µg/mL (≈ 332 µM) in [9]; 25 µg/mL (≈ 95.3 µM) in assay [1]; 6.25 µg/mL (≈ 23.8 µM) in assay [2]; 1.56 µg/mL (≈ 5.95 µM) in [3]; 3.12 µg/mL (≈ 11.9 µM) in assay [4]; 1.56 µg/mL (≈ 5.95 µM) in assay [5]. Besides, the MIC in assay [6] amounted to 1.56 µg/mL (≈ 5.95 µM); in assay [8] it was 3.12 µg/mL (≈ 11.9 µM). The molecule further registered an IC50 in assay [7] of 418 µM.
With `O=[N+]([O-])c1c[nH]c(-c2nnc(-c3ccccc3)o2)c1`, the MIC in assay [9] worked out at 56.3 µg/mL (≈ 220 µM); in assay [1], 25 µg/mL (≈ 97.6 µM); in [2], 12.5 µg/mL (≈ 48.8 µM); in assay [3], 3.12 µg/mL (≈ 12.2 µM); in assay [4], 3.12 µg/mL (≈ 12.2 µM); in assay [5], 6.25 µg/mL (≈ 24.4 µM). The values for the MIC in [6] and in [8] were 3.12 µg/mL (≈ 12.2 µM) and 1.56 µg/mL (≈ 6.09 µM), respectively. This molecule also gave an IC50 in [7] of 423 µM.
For the molecule `O=[N+]([O-])c1c[nH]c(-c2nnc(-c3ccccc3O)o2)c1`, the minimal inhibitory concentration (MIC) is 2.1 µg/mL (≈ 7.71 µM) in assay [9]; 25 µg/mL (≈ 91.8 µM) in [1]; 3.12 µg/mL (≈ 11.5 µM) in assay [2]; 1.56 µg/mL (≈ 5.73 µM) in [3]; 3.12 µg/mL (≈ 11.5 µM) in assay [4]; 1.56 µg/mL (≈ 5.73 µM) in [5]. Also, the MIC was 3.12 µg/mL (≈ 11.5 µM) in assay [6] and 1.56 µg/mL (≈ 5.73 µM) in assay [8]. Also, in assay [7], 375 µM corresponded to half-maximal inhibition (IC50).
As to `O=[N+]([O-])c1c[nH]c(-c2nnc(C3(c4ccccc4)CC3)o2)c1`, the MIC came to 56.8 µg/mL (≈ 192 µM) in assay [9]; 25 µg/mL (≈ 84.4 µM) in [1]; 25 µg/mL (≈ 84.4 µM) in assay [2]; 0.78 µg/mL (≈ 2.63 µM) in [3]; 3.12 µg/mL (≈ 10.5 µM) in assay [4]; 1.56 µg/mL (≈ 5.27 µM) in assay [5]. For the same molecule, the MIC in assay [6] is 3.12 µg/mL (≈ 10.5 µM); in assay [8], 1.56 µg/mL (≈ 5.27 µM). The Ratio in assay [10] is 2. The same molecule registered an IC50 in assay [7] of 380 µM.
With `Cn1cc([N+](=O)[O-])cc1-c1nnc(-c2cc3cc(Cl)ccc3[nH]2)o1`, the MIC in [9] came to 24 µg/mL (≈ 69.8 µM); in [1], 12.5 µg/mL (≈ 36.4 µM); in [2], 1.56 µg/mL (≈ 4.54 µM); in assay [3], 0.39 µg/mL (≈ 1.13 µM); in [4] it was 1.56 µg/mL (≈ 4.54 µM); in assay [5] it was 1.56 µg/mL (≈ 4.54 µM). The MIC in assay [6] is 1.56 µg/mL (≈ 4.54 µM); in [8], 0.39 µg/mL (≈ 1.13 µM). Besides, the Ratio in assay [10] stood at 3. In addition, the IC50 in assay [7] was found to be 743 µM.
As for `C[C@@H]1[C@H](O)[C@@H](C)/C=C/C=C/C=C/C=C/C=C/C=C/C=C/[C@H](O[C@@H]2O[C@H](C)[C@@H](O)[C@H](N)[C@@H]2O)C[C@@H]2O[C@](O)(C[C@@H](O)C[C@@H](O)[C@H](O)CC[C@@H](O)C[C@@H](O)CC(=O)O[C@H]1C)C[C@H](O)[C@H]2C(=O)O` [AMPHOTERICIN B], inhibition of growth in assay [2] (MIC) required 3.12 µg/mL (≈ 3.38 µM).
Turning to `O=C(O)c1cn(C2CC2)c2cc(N3CCNCC3)c(F)cc2c1=O` [CIPROFLOXACIN], the MIC came to 1.56 µg/mL (≈ 4.71 µM) in [1]; 1.56 µg/mL (≈ 4.71 µM) in [3]; 3.12 µg/mL (≈ 9.43 µM) in assay [4]; 1.56 µg/mL (≈ 4.71 µM) in assay [6]; 1.56 µg/mL (≈ 4.71 µM) in [8].
Molecule `NNC(=O)c1ccncc1` [ISONIAZID] came in with an MIC in assay [9] of 0.4 µg/mL (≈ 2.92 µM).

The record behind these values is ChEMBL document CHEMBL3085642, “Synthesis and evaluation of novel 4-nitropyrrole-based 1,3,4-oxadiazole derivatives as antimicrobial and anti-tubercular agents” (Eur J Med Chem, 2013).
